Experimental data as given in PMC11698471 (Neuropharmacology, 2022).

Legend:
[1] = test system: MPTP-treated parkinsonian macaques; assay: PDE9i - L-DOPA co-administration trial in MPTP parkinsonian macaques; assay type: in vivo, Macaca Mulatta and Fascicularis; conditions: L-DOPA suboptimal dose s.c. alone, typical average
[2] = Plasma pharmacokinetics in awake macaques; assay type: in vivo, Macaca Mulatta and Fascicularis; conditions: suboptimal L-DOPA + PDE9i 5 mg/kg vs PDE9i vehicle
How it was run: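 Two awake, chair-trained MPTP-parkinsonian macaques from the behavioural cohort were restrained unsedated. Test compound (s.c., 5 mg/kg, or 0 mg/kg vehicle) was given with each animal's sub-optimal s.c. L-DOPA methyl ester/benserazide dose. Saphenous vascular-port blood was drawn pre-injection and at 60, 120 and 180 min. Each treatment was given twice, and samples were processed in duplicate. Plasma was stored at −80°C for LC/MS.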

[3] = test system: MPTP-treated parkinsonian macaques; assay: L-Dopa responses of the parkinsonian macaques; assay type: in vivo, Macaca Mulatta and Fascicularis
PDE 9, 10, and 11 = conditions: cited from earlier work
PDE 5 and 6 = conditions: cited from earlier work
[4] = test system: L-DOPA-induced abnormal involuntary movements; conditions: rodents; ref Giorgi et al., 2008; Picconi et al., 2011; cited from earlier work

**Q.** Which results are given for `N[C@@H](Cc1ccc(O)c(O)c1)C(=O)O` [L-DOPA]?
**A.** response duration ("on" state) [1]: ~100 min; plasma levels of L-DOPA with PDE9i addition [2]: remained unchanged; LID (dyskinesia score at peak-dose effect of L-dopa) ([3]; monkey 1, scale 0 to 27): 13; MDS ON (motor disability score at the peak-dose effect of L-dopa) ([3]; monkey 1, scale 0 to 39, MDS OFF 17): 1.5; LID (dyskinesia score at peak-dose effect of L-dopa) ([3]; monkey 2, scale 0 to 27): 11.5; MDS ON (motor disability score at the peak-dose effect of L-dopa) ([3]; monkey 2, scale 0 to 39, MDS OFF 17): 1.5; LID (dyskinesia score at peak-dose effect of L-dopa) ([3]; monkey 3, scale 0 to 27): 10; MDS ON (motor disability score at the peak-dose effect of L-dopa) ([3]; monkey 3, scale 0 to 39, MDS OFF 19): 3.5; LID (dyskinesia score at peak-dose effect of L-dopa) ([3]; monkey 4, scale 0 to 27): 9; MDS ON (motor disability score at the peak-dose effect of L-dopa) ([3]; monkey 4, scale 0 to 39, MDS OFF 22): 4.5; LID (dyskinesia score at peak-dose effect of L-dopa) ([3]; monkey 5, scale 0 to 27): 7; MDS ON (motor disability score at the peak-dose effect of L-dopa) ([3]; monkey 5, scale 0 to 39, MDS OFF 23): 8.5; LID (dyskinesia score at peak-dose effect of L-dopa) ([3]; monkey 6, scale 0 to 27): 11; MDS ON (motor disability score at the peak-dose effect of L-dopa) ([3]; monkey 6, scale 0 to 39, MDS OFF 23.5): 3.5

**Q.** Which “affinity for PDE 9, 10, and 11” value (PDE 9, 10, and 11) does the source give for `CCCOc1ccccc1-c1nc2nn[nH]c2c(=O)[nH]1` [zaprinast] here?
**A.** Its value is “weak”.

**Q.** And the “affinity for PDE 5 and 6” value (PDE 5 and 6)?
**A.** Its value is “moderate”.

**Q.** And the “L-DOPA-induced abnormal involuntary movements” value [4]?
**A.** The value was “reduction of L-DOPA-induced abnormal involuntary movements”.
